# Measurements from different studies.
# Each line is one published result; the experiments were not run side by side.
SMILES,tested on,test,setting,quantity,result
O=C1NN=C(N=Cc2ccc(O)c(O)c2)C1=NNn1c(-c2ccccc2)nc2ccccc2c1=O,Trichophyton rubrum,"microbial growth, broth dilution",,MIC,107 µM
c1cnc2nc(-c3ccc4c(c3)OCO4)c(NCCN3CCOCC3)n2c1,Leishmania amazonensis,"parasite growth, MTT","72 h, promastigote",IC50,> 100 µM
Cc1cccc2cc(CNCC3(N4CCCC4)COC3)cnc12,T98G,cell growth or viability,"30 µM, 48 h",viability,92.1%
CC(C)(C)CC(C)(C)Nc1c(-c2ccc(Cl)cc2)nc2ncccn12,Leishmania amazonensis,"parasite growth, MTT","72 h, promastigote",IC50,36.4 µM
CCc1ccc(C(=O)NC(=O)c2ccccc2O)cc1,HEK293,cell growth or viability,,IC50,> 10 µM
CC1=NN(CNC(=O)c2ccccn2)C(=O)C1=NNn1c(-c2ccccc2)nc2ccccc2c1=O,Trichophyton rubrum,"microbial growth, broth dilution",,MIC,104 µM
COc1ccc([S+]([O-])c2ccccc2)c(OC)c1OC (stereo not drawn),Leishmania braziliensis,"parasite growth, MTT","24 h, promastigote",IC50,62.6 µM
Clc1ccccc1-c1ccc(CNCC2(N3CCCC3)COC2)o1,GBM6,cell growth or viability,"30 µM, 48 h",viability,80.6%
COc1ccc(-c2nc3ncccn3c2NC(C)(C)CC(C)(C)C)cc1O,Leishmania amazonensis,"parasite growth, MTT","72 h, promastigote",IC50,> 100 µM
COc1ccc(S(=O)(=O)c2ccc(C)cc2)c(OC)c1OC,Leishmania braziliensis,"parasite growth, MTT","24 h, promastigote",IC50,91.7 µM
CC(C)(C)Nc1c(-c2ccc3c(c2)OCO3)nc2ncccn12,Leishmania amazonensis,"parasite growth, MTT","72 h, promastigote",IC50,> 100 µM
O=C1NN=C(N=Cc2ccc(O)cc2O)C1=NNn1c(-c2ccccc2)nc2ccccc2c1=O,Trichophyton rubrum,"microbial growth, broth dilution",,MIC,53.5 µM
